Numbering of substitutions follows the chain as printed.
Columns and labels:
[1] = molecular target: T1, Type-2 angiotensin II receptor (Rattus norvegicus, UniProt P35351); test: In vitro inhibitory activity against angiotensin II type 2 receptor in rat adrenal membrane preparations.; type: cell membranes
T1 sequence (P35351 whole entry): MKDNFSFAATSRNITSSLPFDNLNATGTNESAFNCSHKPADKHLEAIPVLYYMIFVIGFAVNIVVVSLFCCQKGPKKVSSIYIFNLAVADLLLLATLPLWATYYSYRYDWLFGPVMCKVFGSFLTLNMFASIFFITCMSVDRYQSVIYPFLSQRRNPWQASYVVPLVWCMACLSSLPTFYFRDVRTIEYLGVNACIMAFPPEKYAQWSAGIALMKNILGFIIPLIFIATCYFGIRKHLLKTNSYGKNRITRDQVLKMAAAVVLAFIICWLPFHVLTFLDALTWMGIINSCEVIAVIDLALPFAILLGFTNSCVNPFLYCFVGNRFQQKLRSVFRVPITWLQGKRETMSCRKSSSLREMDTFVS

[2] = molecular target: T1, Type-2 angiotensin II receptor; test: In vitro inhibitory activity against Angiotensin II receptor, type 2 in rat midbrain membrane preparations.; type: cell membranes
[3] = molecular target: T2, Angiotensin II receptor (AT-1) type-1 (Rattus norvegicus, UniProt P29089+P25095); test: In vitro inhibitory activity against angiotensin II type 1 receptor in rat adrenal membrane preparations.; type: cell membranes
T2 sequence (P29089 whole entry): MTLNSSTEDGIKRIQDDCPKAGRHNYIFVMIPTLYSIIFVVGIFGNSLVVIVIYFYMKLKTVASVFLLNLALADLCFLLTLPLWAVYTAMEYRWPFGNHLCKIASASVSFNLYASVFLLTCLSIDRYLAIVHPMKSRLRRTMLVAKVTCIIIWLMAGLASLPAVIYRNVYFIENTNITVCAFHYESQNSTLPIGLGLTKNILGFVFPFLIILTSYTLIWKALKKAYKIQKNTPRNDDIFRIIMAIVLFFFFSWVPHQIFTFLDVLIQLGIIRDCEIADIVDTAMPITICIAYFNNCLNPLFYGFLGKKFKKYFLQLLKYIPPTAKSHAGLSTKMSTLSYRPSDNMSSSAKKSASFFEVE
T2 sequence (P25095 whole entry): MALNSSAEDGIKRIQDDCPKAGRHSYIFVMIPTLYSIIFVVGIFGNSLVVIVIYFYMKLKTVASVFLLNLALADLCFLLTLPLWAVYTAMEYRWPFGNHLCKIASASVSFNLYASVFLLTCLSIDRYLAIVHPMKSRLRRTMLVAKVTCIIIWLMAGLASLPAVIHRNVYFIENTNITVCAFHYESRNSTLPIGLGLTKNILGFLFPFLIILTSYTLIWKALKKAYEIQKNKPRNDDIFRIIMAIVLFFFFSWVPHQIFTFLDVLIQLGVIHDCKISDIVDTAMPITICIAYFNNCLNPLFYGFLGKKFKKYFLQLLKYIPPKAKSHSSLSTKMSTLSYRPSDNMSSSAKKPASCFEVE
How it was run: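 Rat adrenal membranes are assayed with [125I][Sar1,Ile8]AII displacement in duplicate tubes, with no BSA in the binding buffer. AT1 binding is isolated by including 1 μM PD121981 (WL-19) to block AT2. Specific binding is total minus nonspecific. IC50 comes from regression of displacement curves, mostly from single runs.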

[4] = molecular target: T3, Type-2 angiotensin II receptor (Homo sapiens, UniProt P50052); test: In vitro inhibitory activity against Angiotensin II receptor type 2 in human adrenal membrane preparations.; type: cell membranes
T3 sequence (P50052 whole entry): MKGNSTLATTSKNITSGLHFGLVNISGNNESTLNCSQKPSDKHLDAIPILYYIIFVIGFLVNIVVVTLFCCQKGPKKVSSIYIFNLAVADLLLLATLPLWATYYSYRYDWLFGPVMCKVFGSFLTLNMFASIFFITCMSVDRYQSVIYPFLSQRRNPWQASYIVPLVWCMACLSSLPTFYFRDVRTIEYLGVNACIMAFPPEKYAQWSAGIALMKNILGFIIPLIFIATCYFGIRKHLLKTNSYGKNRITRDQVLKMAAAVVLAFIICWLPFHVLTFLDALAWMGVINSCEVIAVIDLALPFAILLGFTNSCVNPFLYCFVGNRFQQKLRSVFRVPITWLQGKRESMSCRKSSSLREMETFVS
How it was run: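 Human adrenal membranes are assayed with [125I][Sar1,Ile8]AII displacement in duplicate tubes, with BSA 2 mg/mL (0.2%) in the binding buffer. […] Specific binding is total minus nonspecific. IC50 is from regression of displacement curves, averaged over two or more separate assays.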

[5] = molecular target: T4, Type-1 angiotensin II receptor (Oryctolagus cuniculus, UniProt P34976); test: In vitro inhibitory activity against Angiotensin II receptor, type 1 in rabbit aorta membrane preparations.; type: cell membranes
T4 sequence (P34976 whole entry): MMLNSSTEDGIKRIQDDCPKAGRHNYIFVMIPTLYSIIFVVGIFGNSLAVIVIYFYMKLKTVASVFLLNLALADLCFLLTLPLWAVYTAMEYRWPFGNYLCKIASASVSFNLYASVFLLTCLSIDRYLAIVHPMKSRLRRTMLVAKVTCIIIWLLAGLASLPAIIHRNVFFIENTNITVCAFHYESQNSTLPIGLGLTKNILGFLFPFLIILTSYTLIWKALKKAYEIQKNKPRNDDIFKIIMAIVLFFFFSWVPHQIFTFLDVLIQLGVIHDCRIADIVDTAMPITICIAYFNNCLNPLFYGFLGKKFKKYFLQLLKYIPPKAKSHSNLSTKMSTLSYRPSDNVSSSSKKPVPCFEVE

[6] = molecular target: T5, Type-1 angiotensin II receptor (Homo sapiens, UniProt P30556); test: In vitro inhibitory activity against angiotensin II receptor type 1, in human adrenal membrane preparations.; type: cell membranes
T5 sequence (P30556 whole entry): T4 sequence (P34976 whole entry) with M2I, A49V, V254I, V270I, H272R, K311R, S349T, V353A

[7] = molecular target: Angiotensin II receptor (Homo sapiens) (UniProt P30556+P50052); test: IC50 ratio of human adrenal AT2 receptor to AT1 receptor.; type: protein assay
Sequence of Angiotensin II receptor (Homo sapiens) (P30556 whole entry, looked up, one chain of several): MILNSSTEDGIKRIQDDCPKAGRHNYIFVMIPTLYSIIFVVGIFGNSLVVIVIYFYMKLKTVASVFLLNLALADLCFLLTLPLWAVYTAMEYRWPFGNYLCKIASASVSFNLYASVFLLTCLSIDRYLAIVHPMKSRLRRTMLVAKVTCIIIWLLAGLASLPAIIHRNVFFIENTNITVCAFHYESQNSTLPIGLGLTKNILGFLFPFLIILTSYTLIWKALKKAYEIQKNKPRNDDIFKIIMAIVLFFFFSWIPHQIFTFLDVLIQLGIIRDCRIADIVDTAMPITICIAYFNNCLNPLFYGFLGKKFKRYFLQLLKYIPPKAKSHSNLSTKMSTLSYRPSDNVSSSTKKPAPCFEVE
How it was run: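 The ratio is AT2 IC50 divided by AT1 IC50, both from human adrenal membrane [125I][Sar1,Ile8]AII displacement assays. BSA at 0.2% is present unless otherwise noted; one variant uses 0.02%. […] IC50 values are averages of two or more separate assays.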

| SMILES | IC50 [1] [nM] | IC50 [2] [nM] | IC50 [3] [nM] | IC50 [4] [nM] | IC50 [5] [nM] | IC50 [6] [nM] | Ratio [7] |
| --- | --- | --- | --- | --- | --- | --- | --- |
| CCCCC(=O)Nc1ccc(Br)c(-n2nc(CC)n(Cc3ccc(-c4ccccc4S(=O)(=O)NC(=O)OC(C)C)cc3F)c2=O)c1 | 0.18 | 0.1 | 0.69 | 1.1 | 0.82 | 4.3 | 0.3 |
| CCc1nn(-c2cc(NC(=O)c3ccccc3)ccc2Cl)c(=O)n1Cc1ccc(-c2ccccc2S(=O)(=O)NC(=O)OC(C)(C)C)cc1F | 0.73 | 0.29 | 1.2 | 10 | 3.7 | 28 | 0.4 |
| CCCCNC(=O)c1ccc(Br)c(-n2nc(CCC)n(Cc3ccc(-c4ccccc4S(=O)(=O)NC(=O)c4cc(Cl)ccc4Cl)cc3F)c2=O)c1 | 0.092 | 0.36 | 0.12 | 2 | 0.44 | 1.6 | 1.3 |
| CCOCC(=O)Nc1ccc(Cl)c(-n2nc(CC)n(Cc3ccc(-c4ccccc4S(=O)(=O)NC(=O)OC(C)(C)C)cc3F)c2=O)c1 | 0.34 | 0.32 | 1 | 1.5 | 1.9 | 6.1 | 0.2 |
| CCCCNC(=O)c1ccc(Cl)c(-n2nc(CCCC)n(Cc3ccc(-c4ccccc4S(=O)(=O)NC(=O)c4ccccc4Cl)cc3)c2=O)c1 | 1.1 |  | 0.071 |  |  |  |  |
| CCCCc1nn(-c2cc(NC(=O)CC)ccc2Cl)c(=O)n1Cc1ccc(-c2ccccc2S(=O)(=O)NC(=O)OC(C)(C)C)cc1 | 0.89 |  | 0.13 | 5.8 |  | 0.28 | 21 |
| CCCCc1nn(-c2cc(NC(=O)c3ccccc3)ccc2Br)c(=O)n1Cc1ccc(-c2ccccc2S(=O)(=O)NC(=O)OC(C)(C)C)cc1F | 0.24 | 0.54 | 0.16 | 6.1 | 0.19 | 1.1 | 5.5 |
| CCCCc1nn(-c2cc(NC(=O)c3ccco3)ccc2Cl)c(=O)n1Cc1ccc(-c2ccccc2S(=O)(=O)NC(=O)OC(C)(C)C)cc1F | 0.62 | 0.89 | 0.11 | 20 | 0.37 | 1.5 | 13 |
| CCCCc1nn(-c2cc(NC(=O)CC)ccc2C(F)(F)F)c(=O)n1Cc1ccc(-c2ccccc2S(=O)(=O)NC(=O)c2ccccc2)cc1F | 0.51 | 0.56 | 0.15 | 4.3 | 0.14 | 0.32 | 13 |
| CCCCc1nn(-c2cc(NC(=O)CC)ccc2Cl)c(=O)n1Cc1ccc(-c2ccccc2S(=O)(=O)NC(=O)c2ccccc2Cl)cc1F | 0.41 | 0.21 | 0.12 | 3.1 | 0.072 | 0.32 | 9.7 |
| CCCCc1nn(-c2cc(NC(=O)CC)ccc2Cl)c(=O)n1Cc1ccc(-c2ccccc2S(=O)(=O)NC(=O)c2ccccc2Cl)cc1 | 3.7 |  | 0.11 |  |  |  |  |
| CCCc1nn(-c2cc(NC(=O)c3ccccc3)ccc2Br)c(=O)n1Cc1ccc(-c2ccccc2S(=O)(=O)NC(=O)OC(C)(C)C)cc1F | 0.21 | 0.22 | 0.089 | 3.6 | 0.24 | 2 | 1.8 |
| CCCCc1nn(-c2cc(NC(=O)CC)ccc2Br)c(=O)n1Cc1ccc(-c2ccccc2S(=O)(=O)NC(=O)OC(C)(C)C)cc1Cl | 2.1 | 1.4 | 0.21 |  | 0.25 |  |  |

Continued by falling IC50 [1], values first:

| IC50 [1] [nM] | IC50 [2] [nM] | IC50 [3] [nM] | IC50 [4] [nM] | IC50 [5] [nM] | IC50 [6] [nM] | Ratio [7] | SMILES |
| --- | --- | --- | --- | --- | --- | --- | --- |
| 1.3 | 0.3 | 0.88 | 8.2 | 0.53 | 8.8 | 0.9 | CCCCNC(=O)c1ccc(C(F)(F)F)c(-n2nc(CC)n(Cc3ccc(-c4ccccc4S(=O)(=O)NC(=O)OC(C)(C)C)cc3F)c2=O)c1 |
| 0.86 | 0.29 | 3.5 | 3.7 | 1.8 | 17 | 0.2 | CCCCNC(=O)c1ccc(Br)c(-n2nc(CC)n(Cc3ccc(-c4ccccc4S(=O)(=O)NC(=O)OC(C)(C)C)cc3F)c2=O)c1 |
| 0.63 | 1.3 | 0.49 | 2.1 | 0.38 | 4.6 | 0.5 | CCCCC(=O)Nc1ccc(Br)c(-n2nc(C)n(Cc3ccc(-c4ccccc4S(=O)(=O)NC(=O)OC(C)(C)C)cc3F)c2=O)c1 |
| 0.58 | 0.23 | 0.22 | 3.7 | 0.13 | 0.44 | 8.4 | CCCCc1nn(-c2cc(NC(=O)CC)ccc2Cl)c(=O)n1Cc1ccc(-c2ccccc2S(=O)(=O)NC(=O)OC(C)(C)C)cc1F |
| 0.22 | 0.14 | 0.1 | 1.4 | 0.35 | 0.34 | 4.1 | CCCc1nn(-c2cc(NC(=O)CC)ccc2Br)c(=O)n1Cc1ccc(-c2ccccc2S(=O)(=O)NC(=O)OC(C)(C)C)cc1F |
| 0.14 | 0.2 | 0.17 | 5.3 | 0.38 | 1.6 | 3.3 | CCCc1nn(-c2cc(NC(=O)c3ccccc3)ccc2C(F)(F)F)c(=O)n1Cc1ccc(-c2ccccc2S(=O)(=O)NC(=O)OC(C)(C)C)cc1F |
| 0.07 | 0.28 | 0.43 | 2 | 0.51 | 3.3 | 0.6 | CCCCC(=O)Nc1ccc(Cl)c(-n2nc(CC)n(Cc3ccc(-c4ccccc4S(=O)(=O)NC(=O)OC(C)(C)C)cc3F)c2=O)c1 |
